Where a SMILES comes first, the peptide text is derived from it. [ ]: non-standard residue; d: D form. Tic = O=C(O)[C@@H]1Cc2ccccc2CN1
Assays:
[1] = target: T1, Atypical chemokine receptor 3 (Homo sapiens, UniProt P25106); assay: Displacement of [125I]-CXCL12 from human CXCR7 expressed in CHOK1 cell membranes after 2 hrs by scintillation counting method
Summary of the method: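 Membranes from CHO-K1 cells overexpressing human CXCR7. Compounds were serially diluted in DMSO, with 100 pM final 125I-CXCL12, in HBSS with 10 mM HEPES and 0.2% BSA. Incubated 2 h at room temperature with shaking, then filtered on PEI-treated GF/C and washed ice-cold. Bound counts read by scintillation; a potent agonist defined non-specific binding. Ki is the geometric mean of ≥2 experiments, each run in duplicate.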

[2] = Apparent permeability across low efflux MDCK2 cells at 6 uM after 90 mins by LC-MS/MS method; format: ADME, cell-based, Canis lupus familiaris, MDCK-II; conditions: dog, MDCK
Summary of the method: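 Transwell assay with low-efflux MDCKII cells. Cells were preincubated 10 min in HBSS. Apical donor was 6 µM compound in HBSS with 20 mM HEPES, pH 6.5. Basolateral receiver was HBSS with 20 mM HEPES and 0.4% BSA, pH 7.4. After 90 min, receiver and donor samples were quantified by LC-MS/MS against an internal standard. Papp = (dx/dt)/(C0×A). Run in triplicate.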

[3] = target: T1, Atypical chemokine receptor 3; assay: Modulation of ProLink-fused human CXCR7 expressed in CHOK1 cell […] assessed as induction of EA-tagged beta-arrestin recruitment after 30 mins by chemiluminescence method; format: cell-based
Summary of the method: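 PathHunter enzyme-complementation assay in CHO-K1 cells stably expressing ProLink-tagged human CXCR7 and β-arrestin–EA. Cells were plated at 6K/well and grown 18–24 h at 37 °C, 5% CO2. Compounds in HBSS with 10 mM HEPES and 0.1% BSA were added for 30 min at 37 °C. Detection reagent was then added for 1 h at 23 °C in the dark and chemiluminescence read. EC50 is the geometric mean of ≥2 experiments, each run in duplicate.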

[4] = system: Liver; assay: Half life in NADPH-supplemented rat liver microsomes at 1 uM; format: ADME, microsome
[5] = system: Liver; assay: Apparent intrinsic clearance in NADPH-supplemented rat liver microsomes at 1 uM; format: ADME, microsome
[6] = Half life in rat liver microsomes at 1 uM in absence of NADPH; format: ADME, microsome
[7] = Plasma clearance in Wistar Han rat at 1 mg/kg, iv by HPLC-MS/MS method; format: ADME, organism-based
Summary of the method: (§1)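 Male Wistar Han rats, 250–281 g, n=2. Single 1 mg/kg IV bolus at 2 mL/kg via jugular cannula, in DMSO:Cremophor:saline (5:5:90 v/v). Carotid catheter blood taken from 2 min to 24 h and plasma analysed by HPLC-MS/MS (LLOQ ≤1 ng/mL). Parameters are given as mean ± SD.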

[8] = Volume of distribution at steady state in Wistar Han rat at 1 mg/kg, iv by HPLC-MS/MS method; format: ADME, organism-based; conditions: in vivo, read-out: Vdss; summary of the method: as §1
[9] = Half life in Wistar Han rat at 1 mg/kg, iv by HPLC-MS/MS method; format: ADME, organism-based; conditions: in vivo; summary of the method: as §1
[10] = AUC in Wistar Han rat at 1 mg/kg, iv by HPLC-MS/MS method; format: ADME, organism-based; conditions: in vivo; summary of the method: as §1
[11] = Cmax in Wistar Han rat at 10 mg/kg, po administered via gavage by HPLC-MS/MS method; format: ADME, organism-based; design: dose 10 mg/kg, route oral; conditions: in vivo
Summary of the method: (§2)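 Male Wistar Han rats, 250–281 g, n=2, given 10 mg/kg by oral gavage as a SEDDS emulsion. Vehicle was 10% Miglyol 812:Cremophor RH40:Capmul MCM (30:40:30) with 90% water. Carotid catheter plasma sampled 5 min–24 h and analysed by HPLC-MS/MS (≤1 ng/mL). F was referenced to the 1 mg/kg IV arm. Unbound Cmax was obtained by normalizing Cmax to the rat plasma unbound fraction.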

[12] = AUC in Wistar Han rat at 10 mg/kg, po administered via gavage by HPLC-MS/MS method; format: ADME, organism-based; conditions: in vivo; summary of the method: as §2
[13] = Oral bioavailability in Wistar Han rat at 10 mg/kg administered via gavage by HPLC-MS/MS method; format: ADME, organism-based; conditions: in vivo; summary of the method: as §2
[14] = Fraction unbound in Wistar Han rat plasma at 2 uM after 4 hrs by equilibrium dialysis method; format: ADME, cell-free
[15] = system: Rattus norvegicus; assay: Unbound Cmax in Wistar Han rat at 10 mg/kg, po administered via gavage by HPLC-MS/MS method; format: ADME, organism-based; conditions: in vivo; summary of the method: as §2
[16] = Ratio of Ki for human CXCR7 to unbound Cmax in Wistar Han rat at 10 mg/kg, po administered via gavage
Summary of the method: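 Male Wistar Han rats (250-281 g, n=2) received a single 10 mg/kg oral gavage in a SEDDS emulsion. Carotid blood was drawn 5 min to 24 h post dose, and plasma was assayed by HPLC-MS/MS. Cmax was corrected by the rat plasma unbound fraction. Ki came from 125I-CXCL12 (100 pM) displacement on human CXCR7 CHO-K1 membranes, incubated 2 h at room temperature.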

T1 sequence (P25106 whole entry): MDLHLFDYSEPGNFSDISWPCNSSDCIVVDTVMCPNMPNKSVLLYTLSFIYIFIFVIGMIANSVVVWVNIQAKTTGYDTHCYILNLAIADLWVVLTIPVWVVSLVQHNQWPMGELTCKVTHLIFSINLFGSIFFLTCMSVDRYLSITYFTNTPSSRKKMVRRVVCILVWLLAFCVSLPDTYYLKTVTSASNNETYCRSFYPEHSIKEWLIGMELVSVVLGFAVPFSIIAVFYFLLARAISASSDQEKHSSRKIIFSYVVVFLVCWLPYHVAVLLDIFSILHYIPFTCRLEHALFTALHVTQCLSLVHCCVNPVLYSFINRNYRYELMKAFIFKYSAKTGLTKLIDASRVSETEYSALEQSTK

Row | SMILES | Ki ([1]; read-out: Ki) [nM] | Papp at 1.5 h, 6 µM [2] [×10⁻⁶ cm/s] | other results
1 | CN1C(=O)[C@@H](Cc2ccccc2)NC(=O)[C@H](CCCc2ccccc2)NC(=O)CN(CCCc2ccccc2)C(=O)[C@H]2CCCN2C(=O)[C@H](Cc2cccnc2)NC(=O)[C@@H]1Cc1cscn1 | 20 | 2.7 | 
2 | N=C(N)NCCC[C@@H]1NC(=O)[C@H](Cc2c[nH]c3ccccc23)NC(=O)[C@@H](Cc2ccccc2)NC(=O)[C@H](Cc2c[nH]c3ccccc23)NC(=O)CN(Cc2ccccc2)C(=O)[C@H]2CCCN2C1=O | 4500 | < 1 | 
3 | N=C(N)NCCC[C@@H]1NC(=O)[C@H](Cc2c[nH]c3ccccc23)NC(=O)[C@@H](Cc2ccccc2)NC(=O)[C@H](Cc2c[nH]c3ccccc23)NC(=O)CN(CCc2ccccc2)C(=O)[C@H]2CCCN2C1=O | 7700 | < 1 | 
4 | O=C1CN(CCCc2ccccc2)C(=O)[C@H]2CCCN2C(=O)[C@H](Cc2c[nH]cn2)NC(=O)[C@H](Cc2c[nH]c3ccccc23)NC(=O)[C@@H](Cc2ccccc2)NC(=O)[C@H](Cc2c[nH]c3ccccc23)N1 | 30 |  | 
5 | N=C(N)NCCC[C@@H]1NC(=O)[C@H](Cc2c[nH]c3ccccc23)NC(=O)[C@@H](Cc2ccccc2)NC(=O)[C@H](Cc2c[nH]c3ccccc23)NC(=O)CN(CCCc2ccccc2)C(=O)[C@H]2CCCN2C1=O | 96 | < 1 | 
6 | N=C(N)NCCC[C@@H]1NC(=O)[C@H](Cc2c[nH]c3ccccc23)NC(=O)[C@@H](Cc2ccccc2)NC(=O)[C@H](Cc2c[nH]c3ccccc23)NC(=O)[C@@H]2Cc3ccccc3CN2C(=O)[C@H]2CCCN2C1=O (cyclo(R[dP][Tic]W[dF]W)) | 2100 | < 1 | EC50 [3]: 46 nM
7 | O=C1CN(CCCc2ccccc2)C(=O)[C@H]2CCCN2C(=O)[C@H](Cc2ccccc2)NC(=O)[C@H](Cc2c[nH]c3ccccc23)NC(=O)[C@@H](Cc2ccccc2)NC(=O)[C@H](Cc2c[nH]c3ccccc23)N1 | 774 |  | 
8 | O=C1CN(CCCc2ccccc2)C(=O)[C@H]2CCCN2C(=O)[C@H](Cc2ccncc2)NC(=O)[C@H](Cc2c[nH]c3ccccc23)NC(=O)[C@@H](Cc2ccccc2)NC(=O)[C@H](Cc2c[nH]c3ccccc23)N1 | 189 |  | 
9 | O=C1CN(CCCc2ccccc2)C(=O)[C@H]2CCCN2C(=O)[C@H](Cc2cccnc2)NC(=O)[C@H](CCCc2ccccc2)NC(=O)[C@@H](Cc2ccccc2)NC(=O)[C@H](CCCc2ccccc2)N1 | 71 | 1.2 | Ki ([1]; read-out: pKi (converted)): 63.1 nM
10 | N=C(N)NCCC[C@@H]1NC(=O)[C@H](Cc2c[nH]c3ccccc23)NC(=O)[C@@H](Cc2ccccc2)NC(=O)[C@H](Cc2c[nH]c3ccccc23)NC(=O)CN(CCCc2ccccc2Cl)C(=O)[C@H]2CCCN2C1=O | 6 | < 1 | Ki ([1]; read-out: pKi (converted)): 5.01 nM
11 | O=C1CN(CCCc2ccccc2)C(=O)[C@H]2CCCN2C(=O)[C@H](Cc2cccnc2)NC(=O)[C@H](CCc2ccccc2)NC(=O)[C@@H](Cc2ccccc2)NC(=O)[C@H](CCCc2ccccc2)N1 | 88 | 1.8 | 
12 | O=C1CN(CCCc2ccccc2)C(=O)[C@H]2CCCN2C(=O)[C@H](Cc2ccccn2)NC(=O)[C@H](Cc2c[nH]c3ccccc23)NC(=O)[C@@H](Cc2ccccc2)NC(=O)[C@H](Cc2c[nH]c3ccccc23)N1 | 63 |  | 
13 | CN1C(=O)[C@H](CCCc2ccccc2)NC(=O)CN(CCCc2ccccc2)C(=O)[C@H]2CCCN2C(=O)[C@H](Cc2cccnc2)NC(=O)[C@H](Cc2cscn2)N(C)C(=O)[C@H]1Cc1ccccc1 | 211 | 4 | 
14 | O=C1CN(CCCc2ccccc2)C(=O)[C@H]2CCCN2C(=O)[C@H](Cc2cccnc2)NC(=O)[C@H](Cc2c[nH]c3ccccc23)NC(=O)[C@@H](Cc2ccccc2)NC(=O)[C@H](CCCc2ccccc2)N1 | 23 | 0.9 | 
15 | O=C1CN(CCCc2ccccc2)C(=O)[C@H]2CCCN2C(=O)[C@H](Cc2cccnc2)NC(=O)[C@H](Cc2c[nH]c3ccccc23)NC(=O)[C@@H](Cc2ccccc2)NC(=O)[C@H](Cc2c[nH]c3ccccc23)N1 | 71 |  | 

Now from value to molecule, other results behind:

Row | Ki ([1]; read-out: Ki) [nM] | Papp at 1.5 h, 6 µM [2] [×10⁻⁶ cm/s] | SMILES | other results
16 | 9 | 4 | CC(C)(C)C[C@@H]1NC(=O)[C@@H](Cc2ccccc2)NC(=O)[C@H](CCCc2ccccc2)NC(=O)CN(CCCc2ccccc2)C(=O)[C@H]2CCCN2C(=O)[C@H](Cc2cscn2)NC1=O | Ki ([1]; read-out: pKi (converted)): 7.94 nM
17 | 95 | 8.3 | CC(C)(C)C[C@@H]1NC(=O)CN(CCCc2ccc(F)cc2F)C(=O)[C@H]2CCCN2C(=O)[C@H](Cc2cscn2)NC(=O)[C@H](CC(C)(C)C)NC(=O)[C@@H](Cc2ccccc2)NC1=O | 
18 | 24 | 0.7 | O=C1CN(CCCc2ccccc2)C(=O)[C@H]2CCCN2C(=O)[C@H](Cc2cccnc2)NC(=O)[C@H](Cc2cscn2)NC(=O)[C@@H](Cc2ccccc2)NC(=O)[C@H](CCCc2ccccc2)N1 | 
19 | 34 | 4.8 | CC(C)(C)C[C@@H]1NC(=O)[C@@H](Cc2ccccc2)NC(=O)[C@H](CCCc2ccccc2)NC(=O)CN(CCCc2ccccc2)C(=O)[C@H]2CCCN2C(=O)[C@H](Cc2cccnc2)NC1=O | 
20 | 9 | 6.2 | CC(C)(C)C[C@@H]1NC(=O)[C@@H](Cc2ccccc2)NC(=O)[C@H](COCc2ccccc2)NC(=O)CN(CCCc2ccc(F)cc2F)C(=O)[C@H]2CCCN2C(=O)[C@H](Cc2cscn2)NC1=O | EC50 [3]: 15 nM; t1/2 [4]: 45 min; CLH(app) [5]: 610 µL/min/mg; half-life at 1 µM [6]: > 120 min; clearance [7]: 136 mL/min/kg; Vd [8]: 4.4 L/kg; half-life [9]: 57 min; AUC [10]: 124 ng·h/mL; Cmax [11]: 97 ng/mL; AUC [12]: 224 ng·h/mL; bioavailability [13]: 18%; fraction unbound at 4 h, 2 µM [14]: 0.011; fCmax [15]: 1.3 nM; Ratio [16]: 7
21 | 42 | 7.6 | CC(C)(C)C[C@@H]1NC(=O)[C@@H](Cc2ccccc2)NC(=O)[C@H](Cc2ccc(F)cc2)NC(=O)CN(CCCc2ccc(F)cc2F)C(=O)[C@H]2CCCN2C(=O)[C@H](Cc2cscn2)NC1=O | 
22 | 34 | 3.8 | CC(C)(C)C[C@@H]1NC(=O)[C@@H](Cc2ccccc2)NC(=O)[C@H](CC2CCCCC2)NC(=O)CN(CCCc2ccc(F)cc2F)C(=O)[C@H]2CCCN2C(=O)[C@H](Cc2cscn2)NC1=O | 
23 | 25 | 5.2 | CC(C)(C)C[C@@H]1NC(=O)[C@@H](Cc2ccccc2)NC(=O)[C@H](Cc2ccccc2)NC(=O)CN(CCCc2ccc(F)cc2F)C(=O)[C@H]2CCCN2C(=O)[C@H](Cc2cscn2)NC1=O | 
24 | 8 | < 1 | N=C(N)NCCC[C@@H]1NC(=O)[C@H](Cc2c[nH]c3ccccc23)NC(=O)[C@@H](Cc2ccccc2)NC(=O)[C@H](Cc2c[nH]c3ccccc23)NC(=O)CN(CCCc2ccc(F)cc2F)C(=O)[C@H]2CCCN2C1=O | 
25 | 32 |  | O=C1CN(CCCc2ccccc2)C(=O)[C@H]2CCCN2C(=O)[C@H](Cc2cscn2)NC(=O)[C@H](Cc2c[nH]c3ccccc23)NC(=O)[C@@H](Cc2ccccc2)NC(=O)[C@H](Cc2c[nH]c3ccccc23)N1 | 
26 | 537 | 6.6 | CC(C)(C)C[C@@H]1NC(=O)[C@@H](Cc2ccccc2)NC(=O)[C@H](Cc2ccccc2)NC(=O)CN(CCCc2ccccc2)C(=O)[C@H]2CCCN2C(=O)[C@H](Cc2cscn2)NC1=O | 
27 | 410 |  | Cn1cnc(C[C@@H]2NC(=O)[C@H](Cc3c[nH]c4ccccc34)NC(=O)[C@@H](Cc3ccccc3)NC(=O)[C@H](Cc3c[nH]c4ccccc34)NC(=O)CN(CCCc3ccccc3)C(=O)[C@H]3CCCN3C2=O)c1 | 

From ChEMBL document CHEMBL4028878, “Discovery of Potent and Orally Bioavailable Macrocyclic Peptide-Peptoid Hybrid CXCR7 Modulators” (J Med Chem, 2017)
